Compound activity as filed in PubChem.
Hep lipid drop – modulators of hepatic lipid droplet formation; AML12 mouse hepatocytes, oleate lipid droplets, BODIPY imaging; inhibition, % at 6.5 µM; 240,000 tested, 0.4% active; AID 1656;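 active = lipid droplet intensity inhibited by at least 50%, with more than 500 cells counted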
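Assay system: AML12 mouse liver cells | Compound dosing: One dose, 6.5 µM compound | Read-out basis: Droplet intensity reduction, % inhibition | Measured by: Fluorescence imaging, 20x objective, two fields per well | Schedule: Overnight treatment with compound plus oleate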
core dimer inh – HCV core protein dimerization inhibition | inhibition, % at 5 µM | TR-FRET GST/Flag-core106 dimerization, 1536-well | 300,000 tested, 0.33% active;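 active = inhibition above the mean of all tested compounds plus 3 SD, set per screening campaign, cut at about 45% in these data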
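test system = GST/Flag-tagged HCV core106 proteins | probe or stimulus = Eu donor and XL665 acceptor anti-tag antibodies | times = compound-protein-antibody incubation 4 h at 22.5 °C | signal = TR-FRET, excitation 340 nm, emission 617 and 671 nm | measure = percent inhibition of core106 dimerization signal | controls = wells lacking GST-core106 and wells with excess unlabelled core106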
NS3 helicase inh – blocks Hepatitis C virus NS3 helicase unwinding; inhibition, % at 10.9 µM; NS3 helicase DNA unwinding, Cy5 molecular beacon fluorescence; AID 1800; 290,000 tested, 0.56% active;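 active = inhibition above the mean of all tested compounds plus 3 SD, set per campaign, cut at about 35% in these data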
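System: NS3 helicase fragment of HCV / Schedule: 1 h at 25 °C / Control set: DMSO alone as 0% and 110 µM thioflavine S as 100% / Reagent: Cy5/quencher beacon DNA duplex and ATP to start / Technique: Cy5 fluorescence / Replication: singlicate / Evaluation: % inhibition of end-to-start signal ratio versus controls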
TbMetRS inhib – blocks T. brucei methionyl-tRNA synthetase activity; purified T. brucei MetRS, ATP depletion, Kinase-Glo luminescence; inhibition, % at 11.9 µM; 360,000 tested, 0.4% active;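 active = inhibition above a per-plate cutoff of the control wells' mean inhibition plus 3 SD, cut at about 5.5% in these data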
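Material – parasite MetRS enzyme · Medium – HEPES-MgCl2-KCl buffer plus DTT, spermine, BSA, pyrophosphatase · Reagent – ATP, methionine and E. coli bulk tRNA substrates · Times – 15 min enzyme-compound preincubation, 2 h reaction, 10 min detection, 25 °C · Measured by – luminescence of leftover ATP · Evaluation – percent inhibition relative to median high and low control wells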
NS3 helicase cf – confirmation of Hepatitis C virus NS3 helicase inhibitors | 1,600 tested, 31% active | shares compounds with NS3 helicase inh | inhibition, % at 10.9 µM | NS3 helicase DNA unwinding, Cy5 molecular beacon fluorescence;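 active = inhibition above the mean of all tested compounds plus 3 SD, cutoff set per campaign, cut at about 36% in these data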
FID counter trip – counter-screen for HCV NS3 helicase inhibitors: DNA intercalator displacement. shares compounds with NS3 helicase inh. inhibition, % at 7.9 µM. DNA fluorescent intercalator displacement, fluorescence. 1,600 tested, 4% active; in the data active = inhibition above about 37%;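 note: higher means more displacement of ethidium bromide from the DNA hairpin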
DNA FID DR – counter-screen for HCV NS3 helicase inhibitors: DNA intercalator displacement dose response | shares compounds with NS3 helicase inh | fluorescent intercalator displacement from DNA, fluorescence | IC50, µM | 120 tested, under 10 active; call rule not given here
Numbers stand for hits; 0 = inactive; - = not tested or not shown. Hits are enriched below; roughly 1.3% of the tested compounds scored in any of these assays.

SMILES	Hep lipid drop	core dimer inh	NS3 helicase inh	TbMetRS inhib	NS3 helicase cf	FID counter trip	others
O=C(NCCCN1CCCC1=O)C(=O)NCC1OCCN1S(=O)(=O)c1cc(F)ccc1F (stereo not drawn)	-	-	-	0	-	-
C=CCOc1cccn2c(N(C)C(=O)c3ccccc3F)c(CC)nc12	-	-	-	0	-	-
N#Cc1c(NC(=O)c2ccc(Cn3cc(Br)cn3)o2)sc2c1CCCCC2	-	0	0	0	-	-
Cc1ccc(/C=C/C(=O)c2ccccc(=O)c2O)cc1C	0	0	40	0	85	0	DNA FID DR=0
COc1cc(/C=C2\CC/C(=C\c3cc(OC)c(O)c(OC)c3)C2=O)cc(OC)c1O	0	0	0	0	-	-
CCCOc1ccc(/C=C/C(=O)NC2CCCCC2)cc1	0	0	0	0	-	-
CC(=O)Nc1ccc(NC(=O)CC2Nc3cccc4cccc(c34)NC2=O)cc1 (stereo not drawn)	-	0	46.4	0	0	0
O=C(O)c1ccccc1C(=O)c1ccc(-c2ccccc2)cc1	0	0	42.3	0	0	0
C=CCn1cc(C(=O)OCC)c(=O)c2ccc(F)cc21	0	0	0	0	-	-
COc1ccc(CCNC(=O)c2cc3c(=O)n4cccc(C)c4nc3n(Cc3ccco3)c2=N)cc1OC	0	0	38	0	0	0
CCOC(=O)C(CC)(CCC(=O)OC)c1csc(Nc2ccccc2O)n1 (stereo not drawn)	0	0	39.6	-	0	0
COc1cc(-c2cc(C(=O)NCc3ccco3)c3ccccc3n2)cc(OC)c1OC	0	0	0	0	-	-
CN(C)C(CNc1ncnc2sccc12)c1cccs1 (stereo not drawn)	0	0	73.8	0	0	0
COc1cccc(OCCOc2ccc(/C=C3\C(=N)N4N=C(S(C)(=O)=O)SC4=NC3=O)cc2OC)c1	0	-	48	0	53	0
C=CCNc1nc2ccccc2nc1NS(=O)(=O)c1ccc(Cl)cc1	0	0	36.4	0	0	0
Cc1ccc(NC(=O)COC(=O)c2ccco2)cc1S(=O)(=O)N1CCCCC1	-	-	-	0	-	-
CCCCCC(=O)Nc1nc(C)c(-c2csc(Nc3cc(OC)ccc3OC)n2)s1	-	0	39.4	0	0	0
O=C(C[C@@H]1CC[C@@H]2[C@H](COC[C@H](O)CN2S(=O)(=O)c2ccccc2)O1)Nc1ccccc1	-	-	-	0	-	-
CSc1nnc(-c2ccco2)c(-c2ccco2)n1	0	0	37	0	0	0
Cc1ccc(-c2csc(Cc3nc(-c4ccc5c(c4)CCC(=O)N5)cs3)n2)cc1	0	0	40	0	0	0
COC/C=C/C1=CC2=CC(=O)C(C)(OC(=O)c3cnc4ccccc4n3)C(=O)C2=CN1c1ccc(CO)cc1 (stereo not drawn)	0	56	50	-	42	0
c1coc(CN(Cc2cccs2)Cc2nnnn2C2CCCCC2)c1	0	0	0	0	-	-
Nc1ccn([C@@H]2O[C@H](CNS(=O)(=O)c3cc4ccccc4s3)[C@@H](O)[C@H]2O)c(=O)n1	-	-	-	0	-	-
COc1ccc(NC(=O)c2cc(C)nc3ccccc23)cc1S(=O)(=O)N1CCOCC1	-	-	-	0	-	-
COc1ccc(C2=NN(c3nc4ccccc4s3)C(=O)/C2=C\N(C)C)cc1	0	0	46.6	0	0	0
SMILES	Hep lipid drop	core dimer inh	NS3 helicase inh	TbMetRS inhib	NS3 helicase cf	FID counter trip	others
C/C(=N\NC(=O)c1sccc1-n1cccc1)c1cccs1	0	0	0	0	-	-
C[C@@H]1CN([C@@H](C)CO)C(=O)CCCn2cc(nn2)CO[C@H]1CN(C)S(=O)(=O)c1ccc2ccccc2c1	-	-	-	0	-	-
COc1ccc(CNc2cccc3[nH]c(C(F)(F)F)nc23)cc1OC	0	0	42	0	0	0
COc1ccc2c(c1)c(CC(=O)Nc1nnc(C3CC3)s1)c(C)n2C(=O)c1ccc(Cl)cc1	0	0	0	0	-	-
COc1cccc(Cn2c3ccc(NC(=O)CCc4ccc(F)cc4)cc3c(=O)n2C)c1	-	-	-	0	-	-
Cn1cccc1CC(=O)NNC(=O)Nc1cccc(Cl)c1	0	0	37.6	0	0	0
COc1cccc(-c2cnc(C(O)c3ccc(C)c(F)c3)[nH]2)c1 (stereo not drawn)	-	-	-	0	-	-
COc1cccc(/C=C/C(=C2/C(=O)N(c3ccccc3)N=C2C)c2ccccc2)c1OC	0	0	0	0	-	-
S=c1[nH]nc(-c2ccccc2)n1/N=C/C=C/c1ccco1	0	0	52	0	0	0
COc1ccc(-n2c(Cc3cccn3C)nnc2SCC(=O)NCc2ccccc2Cl)cc1	0	0	47.3	0	0	0
Cc1ccccc1NC(=O)CSc1nnc(-c2ccco2)c(-c2ccco2)n1	-	0	41	0	51	0	DNA FID DR=0
O=S1(=O)N[C@@H](Cc2ccccc2)COc2cc(N3CCC[C@H]3CO)ccc21	-	-	-	0	-	-
Cc1cccc(N/N=C/c2ccc(O)c(O)c2O)c1	0	0	38	0	0	0
CC1=C(C(=O)N(C)C)CC(CC(=O)NC2CCCC2)C(=O)N1Cc1ccccc1 (stereo not drawn)	-	-	-	0	-	-
O=C(/C=C/[C@H]1O[C@@H](n2ccc(=O)[nH]c2=O)[C@H](O)[C@@H]1O)NC(c1ccccc1)c1ccccc1	-	-	-	0	-	-
C(=Nc1cccc2c(N=Cc3ccco3)cccc12)c1ccco1	0	0	37.2	0	0	0
CCN(CC)c1ccc2c(-c3ccc(S(=O)(=O)O)cc3S(=O)(=O)[O-])c3ccc(=[N+](CC)CC)cc-3oc2c1	0	67.8	51.3	0	84.4	-
CCOc1cc(/C=C2\C(=N)N3N=C(CC)SC3=NC2=O)ccc1OCCOc1ccc(NC(C)=O)cc1	0	0	54	0	0	0
Cc1ccccc1-c1n[nH]c(=S)n1/N=C/C=C/c1ccco1	0	0	38	0	0	0
COC(=O)[C@H](Cc1c[nH]c2ccccc12)NC(=O)Cc1c[nH]c2ccccc12	0	0	0	0	-	-
Oc1c(Br)cc(Br)c(/C=N/n2c(-c3ccccc3)n[nH]c2=S)c1Br	0	0	39	0	69	0
Cc1cc(C)n(CCNC(=O)[C@H]2O[C@@H](n3cnc4c(N)ncnc43)[C@H](O)[C@@H]2O)n1	-	-	-	0	-	-
CCC(=O)Nc1ccc(C(=O)CSc2nnc(-c3ccccc3F)n2C2CC2)cc1	0	0	51.7	0	0	0
COC/C=C/C1=CC2=CC(=O)C(C)(OC(=O)c3cnc4ccccc4n3)C(=O)C2=CN1C1CCCCC1 (stereo not drawn)	0	0	38	-	0	0
Cn1cccc1CC(=O)NNC(=S)NC(=O)c1ccc(F)cc1	0	0	44.5	0	0	0
O=C1NC[C@H](CCCCN2C[C@H](Cc3ccc(O)cc3)N(CCc3ccc(O)cc3)C(=O)C2=O)N(CCc2ccc(O)cc2)C1=O	-	-	-	0	-	-
